ChEMBL document CHEMBL3758153, “Identification of novel cyclic lipopeptides from a positional scanning combinatorial library with enhanced antibacterial and antibiofilm activities” (Eur J Med Chem, 2016)
Calls of active or inactive are those of the source. No cut-off for these calls is given here. Where a SMILES comes first, the peptide text is derived from it. Bridges are numbered along the chain shown (N, C = ends). [ ]: non-standard residue; d: D form. The star is where a group is joined. Dodecanoyl(12-guanidino) = N=C(N)NCCCCCCCCCCCC(=O)*; d(aThr) = C[C@@H](O)[C@@H](N)C(=O)O

What was measured:
[1] = system: Staphylococcus aureus; test: Antibacterial activity against methicillin-resistant Staphylococcus aureus CBD-635 at 10 ug/mL; assay type: functional, organism-based
How it was run: (§1)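 CLSI microbroth dilution in undiluted Müller–Hinton broth; peptides dissolved in DMSO and diluted in medium to 1% DMSO (v/v) final. Each agent tested at a fixed concentration against the ESKAPE clinical isolate. Controls: medium alone, inoculum without drug, and inoculum with methicillin, vancomycin, nisin, colistin or bacitracin. Run in triplicate.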

[2] = system: Staphylococcus aureus; test: Antibacterial activity against methicillin-resistant Staphylococcus aureus CBD-635 at 25 ug/mL; assay type: functional, organism-based; how it was run: as §1
[3] = system: Pseudomonas aeruginosa; test: Ratio of MIC for Pseudomonas aeruginosa USF-1423 after 8 serial passages to MIC for Pseudomonas aeruginosa USF-1423 after 1st serial passage; assay type: functional
How it was run: (§2)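 Serial passage: exponential-phase cultures in MHB at about 10^6 CFU/mL final, started at ½ MIC of agent, incubated overnight at 37°C. An aliquot was moved each step to a 2-fold higher concentration, for 8 passages. MIC was determined at each step by broth microdilution. Vancomycin and ciprofloxacin were comparators. Three independent experiments.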

[4] = system: Staphylococcus aureus; test: Ratio of MIC for methicillin-resistant Staphylococcus aureus CBD-635 after 8 serial passages to MIC for methicillin-resistant Staphylococcus aureus CBD-635 after 1st serial passage; assay type: functional; how it was run: as §2
[5] = system: Staphylococcus aureus; test: Antibacterial activity against methicillin-resistant Staphylococcus aureus CBD-635 at 50 ug/mL; assay type: functional, organism-based; how it was run: as §1
[6] = system: Staphylococcus aureus; test: Antibacterial activity against methicillin-resistant Staphylococcus aureus CBD-635 at 100 ug/mL; assay type: functional, organism-based; how it was run: as §1
[7] = system: Acinetobacter baumannii; test: Antibacterial activity against Acinetobacter baumannii USF-1403 at 100 ug/mL; assay type: functional, organism-based
How it was run: (§3)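 Broth microdilution per CLSI in undiluted Müller–Hinton broth. Compounds were dissolved in DMSO and diluted to a final 1% DMSO (v/v). Plates included medium-only and no-drug growth controls, plus methicillin, vancomycin, nisin, colistin and bacitracin. Triplicate runs.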

[8] = system: Staphylococcus aureus; test: Antibacterial activity against methicillin-resistant Staphylococcus aureus CBD-635 at 5 ug/mL; assay type: functional, organism-based; how it was run: as §1
[9] = system: Acinetobacter baumannii; test: Antibacterial activity against Acinetobacter baumannii USF-1403 at 25 ug/mL; assay type: functional, organism-based; how it was run: as §3
[10] = system: Enterococcus faecium; test: Antibacterial activity against vancomycin-resistant Enterococcus faecium USF-1449 at 50 ug/mL; assay type: functional, organism-based; how it was run: as §1
[11] = system: Klebsiella pneumoniae; test: Antibacterial activity against carbapenem-resistant Klebsiella pneumoniae USF-1433 at 50 ug/mL; assay type: functional, organism-based; how it was run: as §1
[12] = system: Acinetobacter baumannii; test: Antibacterial activity against Acinetobacter baumannii USF-1403 at 35 ug/mL; assay type: functional, organism-based; how it was run: as §3
[13] = system: Staphylococcus aureus; test: Antibacterial activity against methicillin-resistant Staphylococcus aureus CBD-635 at 35 ug/mL; assay type: functional, organism-based; how it was run: as §1
[14] = system: Acinetobacter baumannii; test: Antibacterial activity against Acinetobacter baumannii USF-1403 at 50 ug/mL; assay type: functional, organism-based; how it was run: as §3
[15] = system: Klebsiella pneumoniae; test: Antibacterial activity against carbapenem-resistant Klebsiella pneumoniae USF-1433 at 100 ug/mL; assay type: functional, organism-based; how it was run: as §1
[16] = system: Enterococcus faecium; test: Antibacterial activity against vancomycin-resistant Enterococcus faecium USF-1449 at 100 ug/mL; assay type: functional, organism-based; how it was run: as §1
[17] = system: Enterococcus faecium; test: Antibacterial activity against vancomycin-resistant Enterococcus faecium USF-1449 at 35 ug/mL; assay type: functional, organism-based; how it was run: as §1
[18] = system: Staphylococcus aureus; test: Antibacterial activity against methicillin-resistant Staphylococcus aureus SAP0017 clinical isolate assessed as eradication of mature biofilm formation at 4.8 uM after 24 hrs by Styo-9/propidium iodide staining based confocal laser scanning microscopy; assay type: functional, organism-based
[19] = system: Pseudomonas aeruginosa; test: Antibacterial activity against Pseudomonas aeruginosa PA14 assessed as eradication of mature biofilm formation at 4.8 uM after 24 hrs by Styo-9/propidium iodide staining based confocal laser scanning microscopy; assay type: functional, organism-based
[20] = system: Staphylococcus aureus; test: Antibacterial activity against methicillin-resistant Staphylococcus aureus SAP0017 clinical isolate assessed as inhibition of biofilm formation at 4.8 uM after 3 days by Styo-9/propidium iodide staining based confocal laser scanning microscopy; assay type: functional, organism-based
[21] = Hemolytic activity in human erythrocytes at 320 uM after 1 hr; assay type: ADME, cell-based; settings: erythrocyte
[22] = system: Pseudomonas aeruginosa; test: Antibacterial activity against Pseudomonas aeruginosa PA14 assessed as inhibition of biofilm formation at 4.8 uM after 3 days by Styo-9/propidium iodide staining based confocal laser scanning microscopy; assay type: functional, organism-based
[23] = Hemolytic activity in human erythrocytes at 155 uM after 1 hr; assay type: ADME, cell-based; settings: erythrocyte
[24] = system: Enterococcus faecium; test: Antibacterial activity against vancomycin-resistant Enterococcus faecium USF-1449 at 25 ug/mL; assay type: functional, organism-based; how it was run: as §1
[25] = system: BJ; test: Cytotoxicity against human BJ cells assessed as reduction in cell viability at 150 uM after 48 to 72 hrs by Cell Titer-Glo Luminescent assay; assay type: cell-based
How it was run: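 BJ fibroblasts were seeded at 10,000 per well in EMEM with 10% FBS and incubated overnight at 37 °C, 5% CO2. Medium was then replaced with 2% FBS medium containing peptide (0.5–500 μM, final 1% DMSO). After 48 and 72 h, viability was read by CellTiter-Glo luminescence. Controls were 10 μM doxorubicin and 20% DMSO.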

[26] = system: Acinetobacter baumannii; test: Antibacterial activity against Acinetobacter baumannii USF-1403 at 5 ug/mL; assay type: functional, organism-based; how it was run: as §3
[27] = system: Pseudomonas aeruginosa; test: Antibacterial activity against Pseudomonas aeruginosa USF-1423 at 50 ug/mL; assay type: functional, organism-based; how it was run: as §3
[28] = system: Enterobacter cloacae; test: Antibacterial activity against carbapenem-resistant Enterobacter cloacae USF-1454 at 25 ug/mL; assay type: functional, organism-based; how it was run: as §1
[29] = system: Enterobacter cloacae; test: Antibacterial activity against carbapenem-resistant Enterobacter cloacae USF-1454 at 100 ug/mL; assay type: functional, organism-based; how it was run: as §1
[30] = system: Pseudomonas aeruginosa; test: Antibacterial activity against Pseudomonas aeruginosa USF-1423 at 10 ug/mL; assay type: functional, organism-based; how it was run: as §3
[31] = system: Enterobacter cloacae; test: Antibacterial activity against carbapenem-resistant Enterobacter cloacae USF-1454 at 50 ug/mL; assay type: functional, organism-based; how it was run: as §1
[32] = system: Pseudomonas aeruginosa; test: Antibacterial activity against Pseudomonas aeruginosa USF-1423 at 5 ug/mL; assay type: functional, organism-based; how it was run: as §3
[33] = system: Enterococcus faecium; test: Antibacterial activity against vancomycin-resistant Enterococcus faecium USF-1449 at 10 ug/mL; assay type: functional, organism-based; how it was run: as §1
[34] = system: Acinetobacter baumannii; test: Antibacterial activity against Acinetobacter baumannii USF-1403 at 10 ug/mL; assay type: functional, organism-based; how it was run: as §3
[35] = system: Pseudomonas aeruginosa; test: Antibacterial activity against Pseudomonas aeruginosa USF-1423 at 100 ug/mL; assay type: functional, organism-based; how it was run: as §3
[36] = system: Pseudomonas aeruginosa; test: Antibacterial activity against Pseudomonas aeruginosa USF-1423 at 25 ug/mL; assay type: functional, organism-based; how it was run: as §3

Compound	Activity [2]	Activity [5]	Activity [6]	Activity [7]	Activity [10]	Activity [13]	Activity [16]	other results
CN[C@@H](CC(C)C)C(=O)N[C@H]1C(=O)N[C@@H](CC(N)=O)C(=O)N[C@H]2C(=O)N[C@H]3C(=O)N[C@H](C(=O)N[C@@H](C(=O)O)c4cc(O)cc(O)c4-c4cc3ccc4O)[C@H](O)c3ccc(c(Cl)c3)Oc3cc2cc(c3O[C@H]2O[C@@H](CO)[C@H](O)[C@@H](O)[C@@H]2O[C@@H]2C[C@@](C)(N)[C@@H](O)[C@@H](C)O2)Oc2ccc(cc2Cl)[C@H]1O	Active	Active	Active	Active				Activity [1]: Active; Ratio [3]: 64; Ratio [4]: 64; Activity [8]: Active
CC(C)C[C@@H]1NC(=O)[C@@H](CC(C)C)NC(=O)C(NC(=O)CCCCCCCCCCCNC(=N)N)CNC(=O)[C@@H](CCCNC(=N)N)NC(=O)[C@@H](CC(N)=O)NC(=O)[C@@H](CCCCN)NC1=O (stereo partly drawn)		Active	Active	Active	Active	Active	Active	Activity [9]: Active; Activity [11]: Active; Activity [12]: Active; Activity [14]: Active; Activity [15]: Active; Activity [17]: Active
CC(C)C[C@@H]1NC(=O)[C@@H](Cc2c[nH]c3ccccc23)NC(=O)C(NC(=O)CCCCCCCCCCCNC(=N)N)CNC(=O)[C@@H](CCCNC(=N)N)NC(=O)[C@@H](CC(N)=O)NC(=O)[C@@H](Cc2c[nH]c3ccccc23)NC1=O (stereo partly drawn)	Active	Active	Active			Active		
C[C@@H](O)[C@H]1NC(=O)[C@@H](CC(N)=O)NC(=O)[C@@H](CCCNC(=N)N)NC(=O)[C@H](Cc2c[nH]c3ccccc23)NC(=O)[C@@H](Cc2c[nH]c3ccccc23)NC(=O)C(NC(=O)CCCCCCCCCCCNC(=N)N)CNC1=O (stereo partly drawn)		Active	Active			Active		
O=C(O)c1cn(C2CC2)c2cc(N3CCNCC3)c(F)cc2c1=O [CIPROFLOXACIN]								Ratio [3]: 64; Ratio [4]: 64
CC(C)[C@@H]1NC(=O)[C@@H](C(C)C)NC(=O)C(NC(=O)CCCCCCCCCCCNC(=N)N)CNC(=O)[C@@H](C)NC(=O)[C@@H](CC(N)=O)NC(=O)[C@@H]([C@@H](C)O)NC1=O (stereo partly drawn)	Active		Active	Active	Active		Active	inhibition [18]: inactive; inhibition [19]: inactive; inhibition [20]: Active; Activity [21]: Non-toxic; inhibition [22]: Active
CC(C)[C@@H]1NC(=O)[C@@H](C(C)C)NC(=O)[C@@H](NC(=O)CCCCCCCCCCCNC(=N)N)[C@@H](C)OC(=O)[C@@H](C)NC(=O)[C@@H](CC(N)=O)NC(=O)[C@@H]([C@@H](C)O)NC1=O ({Dodecanoyl(12-guanidino)}-T[dV]V[d(aThr)][dN][dA]; ester 1-C)	Active	Active	Active	Active	Active			Activity [1]: Active; Activity [18]: Active; Activity [23]: Toxic; Activity [24]: Active; Activity [19]: Active; Activity [25]: Toxic; inhibition [20]: Active; inhibition [22]: Active
CC(C)C[C@@H]1NC(=O)[C@@H](CC(C)C)NC(=O)C(NC(=O)CCCCCCCCCCCNC(=N)N)CNC(=O)[C@@H](CCCCN)NC(=O)[C@@H](CC(N)=O)NC(=O)[C@@H](Cc2ccccc2)NC1=O (stereo partly drawn)		Active	Active			Active		
CC[C@@H](C)[C@H]1NC(=O)[C@H](Cc2ccccc2)NC(=O)[C@@H](CC(C)C)NC(=O)C(NC(=O)CCCCCCCCCCCNC(=N)N)CNC(=O)[C@@H](CCCCN)NC(=O)[C@@H](CC(N)=O)NC1=O (stereo partly drawn)		Active	Active			Active		
CC[C@@H](C)[C@H]1NC(=O)[C@H](Cc2ccccc2)NC(=O)[C@@H](CC(C)C)NC(=O)C(NC(=O)CCCCCCCCCCCNC(=N)N)CNC(=O)[C@@H](CCCNC(=N)N)NC(=O)[C@@H](CC(N)=O)NC1=O (stereo partly drawn)		Active	Active			Active		
CC[C@@H](C)[C@H]1NC(=O)[C@H](CC(C)C)NC(=O)[C@@H](CCCCN)NC(=O)C(NC(=O)CCCCCCCCCCCNC(=N)N)CNC(=O)[C@@H](CCCCN)NC(=O)[C@@H](CC(N)=O)NC1=O (stereo partly drawn)				Active	Active		Active	Activity [9]: Active; Activity [12]: Active; Activity [14]: Active
CC(C)C[C@@H]1NC(=O)[C@@H](CC(C)C)NC(=O)C(NC(=O)CCCCCCCCCCCNC(=N)N)CNC(=O)[C@@H](CCCNC(=N)N)NC(=O)[C@@H](CC(N)=O)NC(=O)[C@@H](Cc2ccccc2)NC1=O (stereo partly drawn)		Active	Active					
COLISTIN			Active	Active	Active		Active	Activity [9]: Active; Activity [26]: Active; Activity [27]: Active; Activity [28]: Active; Activity [29]: Active; Activity [14]: Active; Activity [15]: Active; Activity [24]: Active; Activity [30]: Active; Activity [31]: Active; Activity [32]: Active; Activity [33]: Active; Activity [34]: Active; Activity [35]: Active; Activity [36]: Active
